Experiment [1] concerns the target T1, Free fatty acid receptor 1 (Homo sapiens, UniProt O14842). The experiment can be described thus: Agonist activity at human GPR40 expressed in CHO-A12 cells assessed as increase in intracellular calcium flux measured for 100 secs by FLIPR assay. The experiment is classed as functional, cell-based. A general note: A change in cytosolic calcium serves as a functional read-out for many receptors and channels.

Experiment [2] deals with T1, Free fatty acid receptor 1. The experiment can be described thus: Binding affinity to human GPR40 expressed in HEK293 cell membranes after 1 hr by radioligand displacement based scintillation counting method. An outline of the steps: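 Binding of human GPR40 measured as Ki against a radioligand. Mean of at least two runs. Displacement of the label appears as a negative slope and potentiation as a positive one.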
On the technique in general: In a radioligand displacement assay an active substance lowers the binding of a labelled ligand.

For experiment [3], the target named is Free fatty acid receptor 1 (Mus musculus, UniProt Q76JU9). The experiment can be described thus: Agonist activity at mouse GPR40 expressed in CHO-A12 cells assessed as increase in intracellular calcium flux measured for 100 secs by FLIPR assay. The experiment is classed as functional, cell-based.
Experiment [4] has as its target Free fatty acid receptor 1 (Mus musculus) (UniProt Q76JU9). The experiment can be described thus: Intrinsic activity at mouse GPR40 expressed in CHO-A12 cells assessed as increase in intracellular calcium flux at 8.3 uM measured for 100 secs by FLIPR assay […]. It is filed as functional, cell-based.

Bounds are passed on as bounds.

A word on the EC50: it is the concentration needed to bring the measured effect to its halfway point. As a reminder, the Ki is a measure of affinity in units of concentration, obtained from inhibition or displacement. A high value points to lower affinity.

Chain of Free fatty acid receptor 1 (Mus musculus) (Q76JU9 whole entry): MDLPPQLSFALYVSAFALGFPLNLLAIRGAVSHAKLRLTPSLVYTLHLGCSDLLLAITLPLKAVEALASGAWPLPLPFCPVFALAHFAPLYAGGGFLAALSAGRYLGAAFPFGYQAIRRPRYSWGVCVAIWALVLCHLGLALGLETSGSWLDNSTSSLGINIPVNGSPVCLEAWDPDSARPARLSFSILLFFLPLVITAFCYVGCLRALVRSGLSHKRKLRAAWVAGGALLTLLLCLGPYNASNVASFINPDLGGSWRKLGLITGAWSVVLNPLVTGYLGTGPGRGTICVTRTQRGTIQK
Chain of Free fatty acid receptor 1 (Mus musculus, UniProt Q76JU9) (Q76JU9 whole entry): as above
T1 sequence (O14842 whole entry): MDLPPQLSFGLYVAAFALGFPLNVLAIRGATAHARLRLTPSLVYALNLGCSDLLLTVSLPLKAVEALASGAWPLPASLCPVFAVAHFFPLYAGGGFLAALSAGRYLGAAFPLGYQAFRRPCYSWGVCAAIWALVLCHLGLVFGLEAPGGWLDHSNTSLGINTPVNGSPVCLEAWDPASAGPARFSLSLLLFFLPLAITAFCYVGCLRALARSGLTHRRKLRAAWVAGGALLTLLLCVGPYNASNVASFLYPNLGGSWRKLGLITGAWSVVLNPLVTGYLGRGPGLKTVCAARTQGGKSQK

For the molecule `Cc1ccccc1COc1ccc(N2CCC[C@H]2CC(=O)O)cn1`, the EC50 in experiment [1] is 450 nM; in experiment [3], greater than 33 µM. The molecule further gave a Ki in experiment [2] of 1800 nM.
Consider `COc1ccc(F)c(-c2cccc(Oc3ccc(N4CCC[C@H]4CC(=O)O)cc3)c2C)c1`, for which the EC50 in experiment [1] amounted to 310 nM; in experiment [3] it was 3 µM. Further, the Intrinsic activity in experiment [4] is 83%.
In the same order, the values of `Cc1cccc(C)c1Oc1ccc(N2C[C@@H](C(F)(F)F)C[C@H]2CC(=O)O)cc1` are 82 nM, 0.27 µM and 36%.
With `Cc1ccccc1S(=O)(=O)c1ccc(N2CCC[C@H]2CC(=O)O)cc1`, the EC50 in experiment [1] is greater than 33000 nM; in experiment [3], greater than 33 µM.
In the same order, the values of `O=C(O)C1CC(=O)N(c2ccc(OCc3ccc(Cl)cc3Cl)cc2)C1` (stereo not given) are 5000 nM and greater than 33 µM.
In the same order, the values of `O=C(O)CC1CCCCCN1c1ccc(OCc2ccc(Cl)cc2Cl)cc1` (single isomer, unassigned; enantiomer 2) are 11000 nM and greater than 33 µM.
Consider `Cc1cccc(Oc2ccc(N3C[C@@H](C(F)(F)F)C[C@H]3CC(=O)O)cc2)c1C`, for which the values for the EC50 in experiment [1] and in experiment [3] were 110 nM and 0.5 µM, respectively. The molecule further showed a Ki in experiment [2] of 60 nM. Further, the Intrinsic activity in experiment [4] amounted to 100%.
In the same order, the values of `Cc1cc(OCc2ccccc2)ccc1Oc1ccc(N2C[C@@H](C(F)(F)F)C[C@H]2CC(=O)O)cc1` are 120 nM, 1.5 µM, 10 nM and 34%.
As for `O=C(O)C[C@@H]1CCCN1c1ccc(Oc2ccc(Cl)cc2Cl)cc1`, the figures for the EC50 in experiment [1] and in experiment [3] were 360 nM and 3.2 µM, respectively. The Intrinsic activity in experiment [4] was 120%.
For the molecule `CCOc1ccccc1Oc1ccc(N2CCC[C@H]2CC(=O)O)cc1`, the results for the EC50 in experiment [1] and in experiment [3] were 1700 nM and greater than 33 µM, respectively.
For the molecule `Cc1ccccc1Cc1ccc(N2C[C@@H](C)C[C@H]2CC(=O)O)cc1`, the EC50 in experiment [1] was 140 nM; in experiment [3], 1.1 µM. The Ki in experiment [2] turned out to be 360 nM. Also, the Intrinsic activity in experiment [4] was 43%.
In the same order, the values of `Cc1c(Cl)cccc1Oc1ccc(N2C[C@@H](C(F)(F)F)C[C@H]2CC(=O)O)cc1` are 82 nM, 0.43 µM, 13 nM and 50%.
For `O=C(O)C[C@@H]1CCCN1c1ccc(Oc2ccccc2-c2ccccc2)cc1`, the concentration giving a half-maximal response (EC50) was 3500 nM in experiment [1] and 1.3 µM in experiment [3]. In addition, the Intrinsic activity in experiment [4] came out at 72%.
In the same order, the values of `Cc1cccc(Oc2ccc(N3CCC[C@H]3CC(=O)O)cc2)c1` are 260 nM, 2.4 µM and 83%.
Regarding `Cc1ccccc1Cc1ccc(N2CCC[C@@]2(C)CC(=O)O)cc1`, the values for the EC50 in experiment [1] and in experiment [3] were greater than 33000 nM and greater than 33 µM, respectively. The molecule further gave a Ki in experiment [2] of 23000 nM.
In the same order, the values of `Cc1ccccc1Cc1ccc(N2C[C@@H](c3ccccc3)C[C@H]2CC(=O)O)cc1` are greater than 17000 nM, greater than 33 µM and greater than 25000 nM.
For the molecule `O=C(O)C[C@H]1CCCN1c1ccc(OCc2ccc(Cl)cc2Cl)cc1`, the EC50 is 880 nM in experiment [1] and greater than 17 µM in experiment [3].
Turning to `Cc1cc(OCc2ccc(Cl)cc2Cl)ccc1N1CCC[C@H]1CC(=O)O`, the EC50 in experiment [1] is 8900 nM; in experiment [3], 14 µM. Moreover, in experiment [4], the Intrinsic activity stood at 70%.
In the same order, the values of `COc1ccc(F)c(-c2ccc(Cc3ccc(N4C[C@@H](C(F)(F)F)C[C@@H]4CC(=O)O)cc3)c(C)c2)c1` are 150 nM, 0.053 µM and 210%.
Consider `O=C(O)CC1CCCCCN1c1ccc(OCc2ccc(Cl)cc2Cl)cc1` (single isomer, unassigned; enantiomer 1), for which the values for the EC50 in experiment [1] and in experiment [3] were 6400 nM and greater than 16 µM, respectively.
Turning to `Cc1ccccc1Cc1ccc(N2C[C@@H](F)C[C@H]2CC(=O)O)cc1`, the EC50 in experiment [1] was 74 nM; in experiment [3], greater than 33 µM. The inhibition constant Ki in experiment [2] came to 180 nM.
For the molecule `Cc1ccccc1Cc1ccc(N2CC[C@H](C)[C@H]2CC(=O)O)cc1`, the EC50 in experiment [1] was 120 nM; in experiment [3] it was 1.9 µM. In experiment [2], the Ki is 310 nM. Moreover, the Intrinsic activity in experiment [4] was found to be 27%.
On to `O=C(O)C[C@@H]1CCCN1c1ccc(Oc2ccccc2F)cc1`, for which the EC50 in experiment [1] came out at 150 nM; in experiment [3] it was 6.9 µM. In addition, the affinity in experiment [2] corresponds to a Ki of 1300 nM. Moreover, the Intrinsic activity in experiment [4] was 50%.
In the same order, the values of `Cc1ccccc1Cc1ccc(N2C[C@@H](C(F)(F)F)C[C@H]2CC(=O)O)cc1` are 67 nM, 0.71 µM, 73 nM and 54%.
On to `O=C(O)C[C@@H]1CCN1c1ccc(OCc2ccc(Cl)cc2Cl)cc1`, for which the EC50 in experiment [1] stood at 260 nM; in experiment [3], 0.44 µM. Also, in experiment [4], the Intrinsic activity stood at 88%.
`Cc1ccccc1COc1ccc(N2CCC[C@H]2CC(=O)O)cc1C`: the EC50 in experiment [1] is greater than 33000 nM; in experiment [3], greater than 33 µM.
`COc1ccc(Oc2ccc(N3C[C@@H](C(F)(F)F)C[C@H]3CC(=O)O)cc2)c(C)c1` displayed a Ki in experiment [2] of 39 nM. In addition, in experiment [3], the EC50 amounted to 0.17 µM. In addition, the Intrinsic activity in experiment [4] amounted to 41%.
As to `O=C(O)C[C@@H]1C[C@H](C(F)(F)F)CN1c1ccc(Oc2ccccc2OC(F)(F)F)cc1`, the half-maximal effective concentration (EC50) in experiment [1] worked out at 170 nM; in experiment [3], 0.74 µM. The Intrinsic activity in experiment [4] amounted to 44%.
For `O=C(O)C[C@H]1CCN1c1ccc(OCc2ccc(Cl)cc2Cl)cc1`, the figures for the EC50 in experiment [1] and in experiment [3] were 13000 nM and greater than 17 µM, respectively.
In the case of `O=C(O)CC1CCN(c2ccc(OCc3ccc(Cl)cc3Cl)cc2)C1` (stereo not given), the EC50 in experiment [1] is greater than 33000 nM; in experiment [3], greater than 33 µM.
In the same order, the values of `Cc1ccccc1Sc1ccc(N2CCC[C@H]2CC(=O)O)cc1` are 570 nM and greater than 17 µM.
In the same order, the values of `O=C(O)C[C@@H]1CCCN1c1ccc(OCc2ccc(Cl)cc2Cl)cn1` are 220 nM and greater than 33 µM.
On to `Cc1ccccc1C(=O)c1ccc(N2CCC[C@H]2CC(=O)O)cc1`, for which the results for the EC50 in experiment [1] and in experiment [3] were 4600 nM and greater than 33 µM, respectively. For the same molecule, the Ki in experiment [2] is greater than 33000 nM.
Turning to `CC(C)(C)c1ccccc1Oc1ccc(N2CCC[C@H]2CC(=O)O)cc1`, the EC50 is 6500 nM in experiment [1] and greater than 17 µM in experiment [3].
Regarding `O=C(O)C[C@@H]1CCCN1c1ccc(Oc2ccccc2)cc1`, the EC50 is 560 nM in experiment [1] and greater than 16 µM in experiment [3]. Besides, in experiment [2], the affinity, expressed as Ki, was 6500 nM.
Take `COc1ccc(F)c(-c2ccc(Cc3ccc(N4CCC[C@H]4CC(=O)O)cc3)c(C)c2)c1`: the EC50 in experiment [1] amounted to 220 nM; in experiment [3] it was 1.9 µM. Further, the affinity in experiment [2], expressed as Ki, was 310 nM. The Intrinsic activity in experiment [4] is 160%.
On to `O=C(O)C1CCN(c2ccc(OCc3ccc(Cl)cc3Cl)cc2)C1` (stereo not given), for which the figures for the EC50 in experiment [1] and in experiment [3] were 2100 nM and greater than 16 µM, respectively.
On to `COc1ccc(F)c(-c2ccc(Cc3ccc(N4C[C@H](C(F)(F)F)C[C@H]4CC(=O)O)cc3)c(C)c2)c1`, for which the EC50 was determined as 1700 nM in experiment [1] and 1.1 µM in experiment [3]. Also, the Intrinsic activity in experiment [4] stood at 140%.
Regarding `COc1ccc(Oc2ccc(N3CCC[C@H]3CC(=O)O)cc2)cc1`, the EC50 in experiment [1] was 520 nM; in experiment [3] it was greater than 33 µM.
In the same order, the values of `O=C(O)C[C@@H]1CCCN1c1ccc(Oc2ccc(Cl)cc2)cc1` are 290 nM and greater than 33 µM.
Turning to `Cc1ccccc1Cc1ccc(N2CC[C@H](c3ccccc3)[C@H]2CC(=O)O)cc1`, the EC50 in experiment [1] was 11000 nM; in experiment [3] it was greater than 33 µM.
As for `Cc1ccccc1Cc1ccc(N2[C@H](CC(=O)O)CC[C@@H]2C)cc1`, the EC50 in experiment [1] is 6200 nM; in experiment [3], greater than 33 µM.
With `O=C(O)C[C@@H]1C[C@H](C(F)(F)F)CN1c1ccc(Oc2ccccc2C(F)(F)F)cc1`, the EC50 in experiment [1] is 310 nM; in experiment [3] it was 1.3 µM. Further, the Intrinsic activity in experiment [4] came to 42%.
As to `O=C(O)CC1CCCCN1c1ccc(OCc2ccc(Cl)cc2Cl)cc1` (single isomer, unassigned; enantiomer 2), the EC50 was greater than 17000 nM in experiment [1] and greater than 33 µM in experiment [3].
In the same order, the values of `Cc1ccccc1[S+]([O-])c1ccc(N2CCC[C@H]2CC(=O)O)cc1` (mixture of isomers) are greater than 33000 nM and greater than 33 µM.
The molecule `CO[C@H]1C[C@@H](CC(=O)O)N(c2ccc(Oc3ccccc3C)cc2)C1` yielded a Ki in experiment [2] of 9000 nM. Besides, the EC50 in experiment [3] worked out at 0.96 µM. Further, in experiment [4], the Intrinsic activity was found to be 76%.
Take `CN(C)c1cccc(Oc2ccc(N3CCC[C@H]3CC(=O)O)cc2)c1`: the EC50 was 1300 nM in experiment [1] and greater than 33 µM in experiment [3].
In the same order, the values of `Cc1ccc(Oc2ccc(N3CCC[C@H]3CC(=O)O)cc2)cc1` are 490 nM and greater than 33 µM.
In the case of `O=C(O)CC1CCCCN1c1ccc(OCc2ccc(Cl)cc2Cl)cc1` (single isomer, unassigned; enantiomer 1), the EC50 is greater than 33000 nM in experiment [1] and greater than 33 µM in experiment [3].
In the case of `O=C(O)C[C@@H]1CCCN1c1ccc(Oc2cccc(Cl)c2)cc1`, the EC50 in experiment [1] is 680 nM; in experiment [3] it was greater than 16 µM.

(Values after ChEMBL document CHEMBL4052594, “Discovery of Pyrrolidine-Containing GPR40 Agonists: Stereochemistry Effects a Change in Binding Mode” (J Med Chem, 2017).)
